Data set [1] relates to Human immunodeficiency virus 1. Nature of the data set: Antiviral activity against HIV1 LAI infected in CEMx174 cells coexpressing GFP after 5 days by fluorimetry. Format: functional, organism-based. Particulars: for pEC50: Human immunodeficiency virus 1, LAI, CEMx174, 120 h. The essentials:
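Cells (4000/well) pre-incubated with compound diluted in DMSO for 1 h at 37 °C, 5% CO2, then infected with HIV-1 LAI at MOI 3 and cultured 5 days at 37 °C, 5% CO2. EC50 is the concentration inhibiting viral replication by 50%. Values are geometric means of two determinations (n = 2), each within 25% of the mean.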

A short description of data set [2]: Cytotoxicity against human CEmx174 cells. Format: cell-based. In a few lines: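 CC50 is the concentration that reduces viability of uninfected cells by 50%. Reported as the geometric mean of two determinations (n = 2), each within 25% of the mean.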
Data set [3] can be described thus: Half life in human liver microsomes at 2 uM. Format: ADME, Microsome. In a few lines: (§1)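 Compound at 2 µM final was incubated with rat or human liver microsomes (0.5 mg/mL protein) in potassium phosphate buffer with 0.2% DMSO final. Reaction was started with NADPH and stopped at 0, 5, 10, 30, 60 and 120 min. Loss of parent was measured by LC/MS (ESI quadrupole, water/acetonitrile with 0.1% formic acid gradient). Values are geometric means of n = 2.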
In general terms: Liver microsomes are a subcellular fraction often used to study metabolism.

A short description of data set [4]: Half life in rat liver microsomes at 2 uM. It counts as ADME, Microsome. The essentials: as §1

The structures appear in SMILES notation. pEC50: −log10 of the molar value. Activity calls are given as the source filed them.

What is called pEC50 is −log10 of the EC50, conventionally taken in molar units. Higher therefore signals a small EC50. The CC50 is the concentration at which the toxic effect on the cells reaches its halfway point. Higher therefore signals better tolerance by the cells. The half-life is the time needed for the level to fall by half in the phase considered. Low values mean rapid decline, high ones slow decline.

For `CCC1=C(c2nc(C3CCCCC3)c[nH]2)[C@H](c2ccc(O)c(F)c2)NC(=O)N1`, the pEC50 in data set [1] is < 5.00. Further, the 50% cytotoxic concentration (CC50) in data set [2] was > 10 µM.
For `CCC1=C(C(=O)CC2CCC(C(C)C)CC2)[C@H](c2ccc(O)c(Cl)c2)NC(=O)N1` (stereo not given in full), in that order: 5.85 and > 10 µM.
On to `O=C1NC2=C(C(=O)OCC2)C(c2cccc(O)c2)N1` (stereo not given), for which the negative logarithm of the EC50 (pEC50) in data set [1] is < 5.00. The CC50 in data set [2] is > 10 µM.
For the compound `CCC1=C(C(=O)O)[C@H](c2cccc(O)c2)NC(=O)N1`, the result in data set [1] was inactive.
On to `O=C1NC2=C(C(=O)OC2)C(c2cccc(O)c2)N1` (stereo not given), for which the negative-log EC50 (pEC50) in data set [1] was < 5.00. Moreover, the cytotoxic concentration (CC50) in data set [2] was > 10 µM.
In data set [1], `CCC1=C(C(=O)CCC2CCCCCC2)[C@H](c2ccc(O)c(Cl)c2)NC(=O)N1` gave a negative-log EC50 (pEC50) of 6.48. The 50% cytotoxic concentration (CC50) in data set [2] was > 10 µM.
In the case of `CCC1=C(C(=O)O)[C@H](c2ccc(O)c(Cl)c2)NC(=O)N1`, in data set [1], the result was inactive.
Compound `CCC1=C(C(=O)CCC2CCCC2)[C@H](c2ccc(O)c(Cl)c2)NC(=O)N1` had a pEC50 in data set [1] of 6.38. Moreover, the CC50 in data set [2] is > 10 µM.
Regarding `CCC1=C(C(=O)CC2CCC(OC)CC2)[C@H](c2ccc(O)c(Cl)c2)NC(=O)N1` (stereo not given in full), the negative-log EC50 (pEC50) in data set [1] was < 5.00. Moreover, the CC50 in data set [2] is > 10 µM.
In data set [1], `CCC1=C(C(=O)CC2CCCC2)[C@H](c2ccc(O)c(Cl)c2)NC(=O)N1` showed a negative logarithm of the EC50 (pEC50) of 5.48. Besides, the 50% cytotoxic concentration (CC50) in data set [2] was > 10 µM.
In the case of `CCC1=C(C(=O)CC2CCCCC2)[C@H](c2ccc(O)c(Cl)c2)NC(=O)N1`, in data set [1], the pEC50 was 6.01. Also, the 50% cytotoxic concentration (CC50) in data set [2] was > 10 µM. Also, the results for the half-life at 2 µM in data set [3] and in data set [4] were 18 min and 7 min, respectively.
Turning to `CCC1=C(C(=O)CCc2ccccc2)[C@H](c2ccc(O)c(Cl)c2)NC(=O)N1`, the negative logarithm of the EC50 (pEC50) in data set [1] was < 5.00. Also, in data set [2], the CC50 was > 10 µM.
As to `CCC1=C(C(=O)CCC2CCCCC2)[C@H](c2ccc(O)c(Cl)c2)NC(=O)N1`, in data set [1], the pEC50 is 6.39. In addition, the CC50 in data set [2] was > 10 µM. In addition, the half-life at 2 µM came to 22 min in data set [3] and 5 min in data set [4].
In data set [1], `CCC1=C(C(=O)CC2CCC(CC)CC2)[C@H](c2ccc(O)c(Cl)c2)NC(=O)N1` (stereo not given in full) had a negative-log EC50 (pEC50) of 7.06. Besides, the CC50 in data set [2] is > 10 µM. For the same compound, the figures for the half-life at 2 µM in data set [3] and in data set [4] were 24 min and 16 min, respectively.
As to `Cc1ccnc2c1NC(=O)c1cccnc1N2C1CC1` [NEVIRAPINE], the CC50 in data set [2] is > 10 µM.
On to `CCC1=C(c2nc(C3CCCCC3)cs2)[C@H](c2ccc(O)c(Cl)c2)NC(=O)N1`, for which the pEC50 in data set [1] was 7.11. Further, the cytotoxic concentration (CC50) in data set [2] was > 10 µM. Moreover, the half-life at 2 µM in data set [3] came out at 682 min; in data set [4] it was 30 min.
The compound `CCC1=C(c2nc(C3CCCCC3)co2)[C@H](c2ccc(O)c(Cl)c2)NC(=O)N1` had a pEC50 in data set [1] of 6.94. In data set [2], the CC50 was > 10 µM. For the same compound, the half-life at 2 µM in data set [3] was found to be 132 min; in data set [4], 54 min.
Compound `CCC1=C(C(=O)OCC2CCCCC2)[C@H](c2ccc(O)c(Cl)c2)NC(=O)N1` had a negative-log EC50 (pEC50) in data set [1] of 7.72. In addition, the CC50 in data set [2] was > 10 µM. For the same compound, the half-life at 2 µM came out at 36 min in data set [3] and 7 min in data set [4].
With `CCC1=C(C(=O)CC2CCC(C)CC2)[C@H](c2ccc(O)c(Cl)c2)NC(=O)N1` (stereo not given in full), in data set [1], the negative-log EC50 (pEC50) is 6.32. For the same compound, the cytotoxic concentration (CC50) in data set [2] was > 10 µM.
`CCC1=C(C(=O)OCC2CCCCC2)[C@H](c2cccc(O)c2)NC(=O)N1`: the 50% cytotoxic concentration (CC50) in data set [2] is > 10 µM. Also, the half-life at 2 µM was 11 min in data set [3] and 1.5 min in data set [4].
